In PMC10841542 (Immunology, 2023):
“Also recorded” adds a separate entry of the source.

How the values were obtained:
ERAP1 WT [1] = test: Steady-state kinetics of L-AMC hydrolysis ± 7-mer peptide activator, ERAP1 WT; type: biochemical, human; conditions: pH 8.0, 27 °C
Procedure, shortened: (§1)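 Steady-state kinetics used purified His6-tagged ERAP1 (allotype-1, WT or mutant) from baculovirus-infected Sf9 cells at 1.5 µg ml-1. Buffer was 50 mM Tris/HCl pH 8.0, 0.1 M NaCl at 27 °C, with L-AMC at 0–2,000 µM, with or without 100 µM 7-mer peptide. AMC release (ex 380/em 460 nm) was followed for 5 min. Initial rates from three time points (nmoles.min-1.µg-1) were curve-fitted for Vmax, K1/2 and Hill coefficient. Comparisons used Brown-Forsyth one-way ANOVA with Tukey's test.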

ERAP1 I681R [2] = target: T1, ERAP1 I681R (Homo sapiens, UniProt Q9NZ08, I681R); test: Steady-state kinetics of L-AMC hydrolysis ± 7-mer peptide activator, I681R; type: biochemical; conditions: pH 8.0, 27 °C
Procedure, shortened: as §1

ERAP1 L733R [3] = target: T2, ERAP1 L733R (Homo sapiens, UniProt Q9NZ08, L733R); test: Steady-state kinetics of L-AMC hydrolysis ± 7-mer peptide activator, L733R; type: biochemical; conditions: pH 8.0, 27 °C
Procedure, shortened: as §1

ERAP1 L734R [4] = test: Steady-state kinetics of L-AMC hydrolysis ± 7-mer peptide activator, L734R; type: biochemical, human; conditions: pH 8.0, 27 °C
Procedure, shortened: as §1

ERAP1 V737R [5] = target: T3, ERAP1 V737R (Homo sapiens, UniProt Q9NZ08, V737R); test: Steady-state kinetics of L-AMC hydrolysis ± 7-mer peptide activator, V737R; type: biochemical; conditions: pH 8.0, 27 °C; for allosteric activation in steady state kinetics: 100 μM peptide, 0–2,000 μM L-AMC
Procedure, shortened: as §1

ERAP1 F803R [6] = target: T4, ERAP1 F803R (Homo sapiens, UniProt Q9NZ08, F803R); test: Steady-state kinetics of L-AMC hydrolysis ± 7-mer peptide activator, F803R; type: biochemical; conditions: pH 8.0, 27 °C
Procedure, shortened: as §1

ERAP1 WT [7] = test: Allosteric activation of L-AMC hydrolysis, varying peptide effector, ERAP1 WT; type: biochemical, human; conditions: 0–2,000 μM peptide, 100 μM L-AMC, 27 °C, three independent repeats
Procedure, shortened: (§2)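 Recombinant human ERAP1 (allotype-1, WT or Arg point mutant) carrying a C-terminal His6 tag, expressed in baculovirus-infected Sf9 cells and purified by Ni-NTA then gel filtration (full-length peak). 1.5 µg/ml enzyme with 100 µM L-AMC and 7-mer peptide activator varied 0–2,000 µM, in 50 mM Tris/HCl pH 8.0, 0.1 M NaCl, 27 °C, 5 min. AMC fluorescence read at ex 380/em 460 nm against AMC standards. Vmax and AC50 fitted to Michaelis-Menten.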

ERAP1 I681R [8] = target: T1, ERAP1 I681R; test: Allosteric activation of L-AMC hydrolysis, varying peptide effector, I681R; type: biochemical; conditions: 0–2,000 μM peptide, 100 μM L-AMC, 27 °C, three independent repeats
Procedure, shortened: as §2

ERAP1 L733R [9] = target: T2, ERAP1 L733R; test: Allosteric activation of L-AMC hydrolysis, varying peptide effector, L733R; type: biochemical; conditions: 0–2,000 μM peptide, 100 μM L-AMC, 27 °C, three independent repeats
Procedure, shortened: as §2

ERAP1 L734R [10] = target: ERAP1 L734R (Homo sapiens, UniProt Q9NZ08, L734R); test: Allosteric activation of L-AMC hydrolysis, varying peptide effector, L734R; type: biochemical; conditions: 0–2,000 μM peptide, 100 μM L-AMC, 27 °C, three independent repeats
Procedure, shortened: as §2

ERAP1 V737R [11] = target: T3, ERAP1 V737R; test: Allosteric activation of L-AMC hydrolysis, varying peptide effector, V737R; type: biochemical; conditions: 0–2,000 μM peptide, 100 μM L-AMC, 27 °C, three independent repeats
Procedure, shortened: as §2

ERAP1 F803R [12] = target: T4, ERAP1 F803R; test: Allosteric activation of L-AMC hydrolysis, varying peptide effector, F803R; type: biochemical; conditions: 0–2,000 μM peptide, 100 μM L-AMC, 27 °C, three independent repeats
Procedure, shortened: as §2

ERAP1 WT [13] = test: Simple activation assay; type: biochemical, human; conditions: 100 μM L-AMC, pH 8.0, 25 °C, 5 min; for activation of L-AMC hydrolysis over basal level: 100 μM peptide
Procedure, shortened: (§3)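 ERAP1 enzyme: allotype-1, WT or point mutant, with a C-terminal His6 tag. It was expressed in Sf9 cells by baculovirus and purified by Ni-NTA and gel filtration. Assay: 1.5 µg ml-1 enzyme in 50 mM Tris/HCl pH 8.0, 0.1 M NaCl at 25 °C, with or without 100 µM 7-mer peptide activator. Hydrolysis of 100 µM L-AMC was followed for 5 min by AMC fluorescence (ex 380/em 460 nm), calibrated with AMC standards.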

ERAP1 I681R [14] = target: T1, ERAP1 I681R; test: Simple activation assay; type: biochemical; conditions: 100 μM L-AMC, pH 8.0, 25 °C, 5 min
Procedure, shortened: as §3

ERAP1 L733R [15] = target: T2, ERAP1 L733R; test: Simple activation assay; type: biochemical; conditions: 100 μM L-AMC, pH 8.0, 25 °C, 5 min
Procedure, shortened: as §3

ERAP1 L734R [16] = test: Simple activation assay; type: biochemical, human; conditions: 100 μM L-AMC, pH 8.0, 25 °C, 5 min
Procedure, shortened: as §3

ERAP1 V737R [17] = target: T3, ERAP1 V737R; test: Simple activation assay; type: biochemical; conditions: 100 μM L-AMC, pH 8.0, 25 °C, 5 min
Procedure, shortened: as §3

ERAP1 F803R [18] = test: Simple activation assay; type: biochemical, human; conditions: 100 μM L-AMC, pH 8.0, 25 °C, 5 min; for activation of L-AMC hydrolysis over basal level: 100 μM peptide
Procedure, shortened: as §3

ERAP1 WT and variants = type: biochemical, human; conditions: 100 μM peptide; most enzyme variants; 0–2,000 μM L-AMC; pH 8.0; 27 °C
Procedure, shortened: as §1

ERAP1 = conditions: cited from earlier work
ERAP1 WT [19] = test: N-terminal peptide trimming, LC-MS/MS, ERAP1 WT; type: biochemical, human; conditions: from 11-mer KL1, pH 7.8, 30 °C, two independent experiments
ERAP1 F803R [20] = target: ERAP1 F803R (Homo sapiens, UniProt Q9NZ08, F803R/R127P); test: N-terminal peptide trimming, LC-MS/MS, F803R; type: biochemical; conditions: from 11-mer KL1, pH 7.8, 30 °C, two independent experiments
[21] = 100 μM peptide, 0–2,000 μM L-AMC
[22] = 1.5 μg/ml enzyme, 50 mM Tris/HCl pH 8.0, 0.1 M NaCl, 5 min
[23] = read-out: AC50 (half maximal activation concentration), pH 8.0
[24] = 100 μM peptide, relative to wildtype
[25] = no peptide activator, three independent repeats

T1 sequence (Q9NZ08 whole entry I681R): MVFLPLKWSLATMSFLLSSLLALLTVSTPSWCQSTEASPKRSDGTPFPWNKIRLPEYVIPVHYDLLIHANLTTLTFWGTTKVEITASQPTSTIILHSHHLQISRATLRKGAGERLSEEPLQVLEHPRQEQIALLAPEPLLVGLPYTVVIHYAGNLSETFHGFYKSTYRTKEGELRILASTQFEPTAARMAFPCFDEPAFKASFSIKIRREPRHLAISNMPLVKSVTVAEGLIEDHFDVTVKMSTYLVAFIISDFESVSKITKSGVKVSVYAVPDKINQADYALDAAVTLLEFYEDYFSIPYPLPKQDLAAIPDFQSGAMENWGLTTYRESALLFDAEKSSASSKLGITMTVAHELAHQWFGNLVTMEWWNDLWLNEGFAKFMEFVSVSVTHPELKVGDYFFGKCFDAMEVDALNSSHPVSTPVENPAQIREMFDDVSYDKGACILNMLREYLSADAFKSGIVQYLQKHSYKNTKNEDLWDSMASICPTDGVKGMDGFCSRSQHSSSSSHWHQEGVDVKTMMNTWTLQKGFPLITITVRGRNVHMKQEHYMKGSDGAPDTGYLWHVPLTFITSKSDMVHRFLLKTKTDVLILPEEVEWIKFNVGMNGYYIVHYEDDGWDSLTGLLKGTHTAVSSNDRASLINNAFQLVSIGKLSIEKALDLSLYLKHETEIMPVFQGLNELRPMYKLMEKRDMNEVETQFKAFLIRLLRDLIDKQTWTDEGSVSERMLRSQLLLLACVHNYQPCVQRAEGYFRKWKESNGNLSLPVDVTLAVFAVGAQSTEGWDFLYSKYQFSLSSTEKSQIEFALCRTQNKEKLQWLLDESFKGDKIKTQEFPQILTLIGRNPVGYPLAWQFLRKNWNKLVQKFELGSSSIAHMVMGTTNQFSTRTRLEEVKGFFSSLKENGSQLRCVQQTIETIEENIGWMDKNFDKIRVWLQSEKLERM
T2 sequence (Q9NZ08 whole entry L733R): as the sequence (Q9NZ08 whole entry I681R) above, with R681I, L733R counted along it
T4 sequence (Q9NZ08 whole entry F803R): as the sequence (Q9NZ08 whole entry I681R) above, with R681I, F803R counted along it
T3 sequence (Q9NZ08 whole entry V737R): as the sequence (Q9NZ08 whole entry I681R) above, with R681I, V737R counted along it
Sequence of ERAP1 L734R (Homo sapiens, UniProt Q9NZ08, L734R) (Q9NZ08 whole entry L734R): as the sequence (Q9NZ08 whole entry I681R) above, with R681I, L734R counted along it
Sequence of ERAP1 F803R (Homo sapiens, UniProt Q9NZ08, F803R/R127P) (Q9NZ08 whole entry R127P/F803R): as the sequence (Q9NZ08 whole entry I681R) above, with R127P, R681I, F803R counted along it

Compound: IINFEKL
- allosteric activation in steady state kinetics (ERAP1 WT [1]; [21]): significant or dramatic increase of Vmax; also recorded: effective allosteric activator
- allosteric activation in steady state kinetics (ERAP1 I681R [2]; [21]): significant or dramatic increase of Vmax
- allosteric activation in steady state kinetics (ERAP1 L733R [3]; [21]): significant or dramatic increase of Vmax
- allosteric activation in steady state kinetics (ERAP1 L734R [4]; [21]): significant or dramatic increase of Vmax
- allosteric activation in steady state kinetics (ERAP1 V737R [5]): significant or dramatic increase of Vmax
- allosteric activation in steady state kinetics (ERAP1 F803R [6]; [21]): significant or dramatic increase of Vmax; also recorded: effective allosteric activator
- Vmax of L-AMC hydrolysis, peptide activator varied (ERAP1 WT [7]; [22]): 241 ± 6 nmol/min/µg
- AC50 (ERAP1 WT [7]; [23]): 80 ± 10 µM
- Vmax of L-AMC hydrolysis, peptide activator varied (ERAP1 I681R [8]; [22]): 175 ± 54 nmol/min/µg
- AC50 (ERAP1 I681R [8]; [23]): 1460 ± 840 µM
- Vmax of L-AMC hydrolysis, peptide activator varied (ERAP1 L733R [9]; [22]): 211 ± 10 nmol/min/µg
- AC50 (ERAP1 L733R [9]; [23]): 440 ± 60 µM
- Vmax of L-AMC hydrolysis, peptide activator varied (ERAP1 L734R [10]; [22]): 112 ± 8 nmol/min/µg
- AC50 (ERAP1 L734R [10]; [23]): 580 ± 120 µM
- Vmax of L-AMC hydrolysis, peptide activator varied (ERAP1 V737R [11]; [22]): 62 ± 7 nmol/min/µg
- AC50 (ERAP1 V737R [11]; [23]): 590 ± 170 µM
- Vmax of L-AMC hydrolysis, peptide activator varied (ERAP1 F803R [12]; [22]): 217 ± 9 nmol/min/µg
- AC50 (ERAP1 F803R [12]; [23]): 170 ± 30 µM
- activation of L-AMC hydrolysis over basal level (ERAP1 WT [13]): significant increase
- allosteric activation compared to wildtype enzyme (ERAP1 I681R [14]; [24]): about 75%
- allosteric activation compared to wildtype enzyme (ERAP1 L733R [15]; [24]): ~50%
- allosteric activation compared to wildtype enzyme (ERAP1 L734R [16]; [24]): ~55%
- activation of L-AMC hydrolysis over basal level (ERAP1 V737R [17]; 100 μM peptide): lowest activity in the presence of IINFEKL peptide and with the smallest activation from its basal activity
- activation of L-AMC hydrolysis over basal level (ERAP1 F803R [18]): significant increase

Compound: IINFEKE
- allosteric activation in steady state kinetics (ERAP1 V737R [5]): significantly activated; also recorded: not a very effective activator
- activation of L-AMC hydrolysis over basal level (ERAP1 WT [13]): not activated significantly above their basal levels; also recorded: did not show significant difference from their respective basal activity
- activation of L-AMC hydrolysis over basal level (ERAP1 I681R [14]; 100 μM peptide): not activated significantly above their basal levels
- activation of L-AMC hydrolysis over basal level (ERAP1 L733R [15]; 100 μM peptide): not activated significantly above their basal levels; also recorded: did not show significant difference from their respective basal activity
- activation of L-AMC hydrolysis over basal level (ERAP1 L734R [16]; 100 μM peptide): not activated significantly above their basal levels
- activation of L-AMC hydrolysis above basal activity (ERAP1 V737R [17]; 100 μM peptide): ~ 30%
- activation of L-AMC hydrolysis over basal level (ERAP1 V737R [17]; 100 μM peptide): slight but significant activation
- activation of L-AMC hydrolysis over basal level (ERAP1 F803R [18]): not activated significantly above their basal levels; also recorded: did not show significant difference from their respective basal activity
- change of sigmoidal curves, h values, or Vmax (ERAP1 WT and variants): did not change much the sigmoidal curves

Compound: QLESIINFEKL [KL1]
- processing by ERAP1 (ERAP1): efficiently processed by ERAP1

Compound: Cc1cc(=O)oc2cc(NC(=O)[C@@H](N)CC(C)C)ccc12 [L-AMC, leucine-7-amido-4-methyl-coumarin, reference compound]
- Hill coef. (h) (ERAP1 WT [1]; [25]): 2.6
- K1/2 (half-Vmax concentration of L-AMC) (ERAP1 WT [1]; [25]): 0.38 ± 0.05 mM
- Hill coef. (h) (ERAP1 I681R [2]; [25]): 1.8
- K1/2 (half-Vmax concentration of L-AMC) (ERAP1 I681R [2]; [25]): 0.23 ± 0.04 mM
- Hill coef. (h) (ERAP1 L733R [3]; [25]): 1.5
- K1/2 (half-Vmax concentration of L-AMC) (ERAP1 L733R [3]; [25]): 0.19 ± 0.03 mM
- Hill coef. (h) (ERAP1 L734R [4]; [25]): 1.3
- K1/2 (half-Vmax concentration of L-AMC) (ERAP1 L734R [4]; [25]): 0.33 ± 0.09 mM
- Hill coef. (h) (ERAP1 V737R [5]; [25]): 1.9
- K1/2 (half-Vmax concentration of L-AMC) (ERAP1 V737R [5]; [25]): 0.52 ± 0.09 mM
- K1/2 (half-Vmax concentration of L-AMC) (ERAP1 F803R [6]; [25]): 0.39 ± 0.06 mM
- basal L-AMC hydrolysis (ERAP1 WT [13]; no peptide): low but detectable basal level
- basal L-AMC hydrolysis (ERAP1 I681R [14]; no peptide): low but detectable basal level; also recorded: higher than the other mutant enzymes and the WT enzyme
- basal L-AMC hydrolysis (ERAP1 L733R [15]; no peptide): low but detectable basal level
- basal L-AMC hydrolysis (ERAP1 L734R [16]; no peptide): low but detectable basal level; also recorded: higher than the other mutant enzymes and the WT enzyme
- basal L-AMC hydrolysis (ERAP1 V737R [17]; no peptide): low but detectable basal level
- basal L-AMC hydrolysis (ERAP1 F803R [18]; no peptide): low but detectable basal level

Compound: LESIINFEKL [KL2]
- time after which the amount of 10-mer product began to decrease (ERAP1 WT [19]): > 10 min
- time after which the amount of 10-mer product began to decrease (ERAP1 F803R [20]): > 10 min
